An excerpt weighted towards active compounds, which were near 3.7% of everything screened.
hERG rescue: hERG (human) protection from proarrhythmic block | 310,000 tested, 0.51% active | AID 1511 | activation (rescue from dofetilide block), less the hit threshold, % at 10 µM | Q12809 | CHO-hERG, FluxOR thallium flux, dofetilide IC70 present;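 active = activation above the mean of controls blocked by dofetilide plus 5 SD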;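 also: thallium influx through hERG after potassium depolarization seen as dye fluorescence rise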
KCNK3 block: human KCNK3 channel inhibition, primary screen | B-score at 10 µM | CHO-KCNK3 thallium flux, FluxOR fluorescence; active compounds read low | 340,000 tested, 0.84% active | AID 602410;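 active = B-score under library mean minus 4 SD, starting fluorescence ratio at most library mean plus 5 SD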;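 also: more negative B-score means stronger inhibition of thallium flux through KCNK3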
Kir21 inh: Kir2.1 (mouse) channel inhibition. HEK293-Kir2.1, FluxOR thallium flux fluorescence; active compounds read low. B-score at 10 µM. 310,000 tested, 0.85% active. AID 1672;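 active = fluorescence ratio B-score at or below minus 3 SD of library scores, with starting-brightness B-score within 2 SD, cut at about -4.2 in these data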;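 also: channel flux triggered by added potassium and thallium sulfate stimulus; B-score of peak minus minimum fluorescence over baseline after thallium stimulus; more negative B-score means stronger Kir2.1 block with less thallium influx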
KCNK9 block: blocks the human KCNK9 two-pore domain potassium channel; Q9NPC2; HEK293 KCNK9, FluxOR thallium flux fluorescence; active compounds read low; B-score at 10 µM; 310,000 tested, 1.2% active;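 active = ratio B-score over 3 SD below the library mean, with starting fluorescence within 5 SD of its mean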;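 also: negative B-score means less thallium flux so channel inhibition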
KCNQ1 pot: human KCNQ1 channel potentiation or activation; CHO-K1 KCNQ1, thallium flux FluxOR fluorescence; active compounds read high; AID 2648; 310,000 tested, 0.35% active; B-score at 10 µM;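 active = fluorescence ratio B-score, a plate-corrected score, at least three library SD, with initial intensity B-score within 5 SD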
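Medium – assay buffer, equal DMSO in all wells · Material – CHO-K1 cell line with stable KCNQ1 potassium channel expression · Signal – kinetic FluxOR thallium fluorescence, 10-s 1-Hz baseline, 110-s post-stimulus read · Compound – single concentration per compound, DMSO matched to controls · Schedule – 37 °C overnight plating, 90-min dark dye load, 20-min compound pretreatment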
KCNQ1 block: blocks the human KCNQ1 potassium channel | P51787 | CHO-K1 KCNQ1, FluxOR thallium flux fluorescence; active compounds read high | B-score at 10 µM | 310,000 tested, 1.3% active;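 active = compounds whose thallium flux B-score, printed positive for inhibition, exceeds three library SD while starting fluorescence stays within three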;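 also: channel opened by potassium depolarization with thallium stimulus after 20 min compound exposure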
KCNQ1 inh valid: confirmation of human KCNQ1 potassium channel inhibitors; shares compounds with KCNQ1 block; KCNQ1 cell line, FluxOR thallium flux fluorescence; inhibition, % at 10 µM; 1,600 tested, 93% active; AID 588353;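 active = primary screen active, with duplicate mean exceeding buffer control mean plus 3 SD of buffer wells, cut at about 28% in these data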;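 also: 0% = buffer control ratio and 100% = XE991 inhibitor control ratio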
CHO Tl flux: activity in parental CHO cells lacking KCNQ1 | shares compounds with KCNQ1 block | parental CHO-K1, FluxOR thallium flux fluorescence ratio; active compounds read low; zero means no signal rise above baseline | fluorescence ratio (Tl flux) at 10 µM | 1,600 tested, 21% active | AID 588366;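 active = mean of duplicate thallium-flux fluorescence ratios in parental host cells more than 5 SD below the buffer control mean, cut at about 0.38 in these data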;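 also: ratio is peak minus minimum fluorescence divided by baseline fluorescence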
KCNQ1 APC inh: blocks human KCNQ1 current in automated patch clamp. shares compounds with KCNQ1 block. KCNQ1-CHO cells. calls only at 10 µM. 490 tested, 20% active. AID 624120;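 active = KCNQ1 current drop exceeding 3 SD of negative control wells, seen in both duplicate runs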;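 also: steady state current during a 2 s step from -80 to +40 mV; negative values mean current inhibition and positive values mean potentiation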
KCNQ2 inh: KCNQ1 inhibitor that also blocks rat KCNQ2 channel | shares compounds with KCNQ1 block | KCNQ2 cells, FluxOR thallium flux fluorescence | inhibition, % at 10 µM | 1,600 tested, 71% active;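 active = mean percent inhibition of the KCNQ2 thallium signal more than 5 SD above the buffer-only control wells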;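 also: KCNQ2 expressed in CHO cells; 0% = buffer control wells and 100% = XE-991 inhibitor control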
KCNQ1 KCNE1 spec: human KCNQ1/KCNE1 inhibition in KCNQ1 specificity screen; shares compounds with KCNQ1 block; KCNQ1/KCNE1 cells, FluxOR thallium flux fluorescence; inhibition, % at 10 µM; 1,600 tested, 77% active; AID 652147;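 active = mean percent inhibition of duplicate wells above the buffer-only control mean plus 3 SD of those controls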;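 also: 0% = buffer only wells and 100% = XE-991 inhibitor control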
Target sequence (P51787 whole entry, looked up): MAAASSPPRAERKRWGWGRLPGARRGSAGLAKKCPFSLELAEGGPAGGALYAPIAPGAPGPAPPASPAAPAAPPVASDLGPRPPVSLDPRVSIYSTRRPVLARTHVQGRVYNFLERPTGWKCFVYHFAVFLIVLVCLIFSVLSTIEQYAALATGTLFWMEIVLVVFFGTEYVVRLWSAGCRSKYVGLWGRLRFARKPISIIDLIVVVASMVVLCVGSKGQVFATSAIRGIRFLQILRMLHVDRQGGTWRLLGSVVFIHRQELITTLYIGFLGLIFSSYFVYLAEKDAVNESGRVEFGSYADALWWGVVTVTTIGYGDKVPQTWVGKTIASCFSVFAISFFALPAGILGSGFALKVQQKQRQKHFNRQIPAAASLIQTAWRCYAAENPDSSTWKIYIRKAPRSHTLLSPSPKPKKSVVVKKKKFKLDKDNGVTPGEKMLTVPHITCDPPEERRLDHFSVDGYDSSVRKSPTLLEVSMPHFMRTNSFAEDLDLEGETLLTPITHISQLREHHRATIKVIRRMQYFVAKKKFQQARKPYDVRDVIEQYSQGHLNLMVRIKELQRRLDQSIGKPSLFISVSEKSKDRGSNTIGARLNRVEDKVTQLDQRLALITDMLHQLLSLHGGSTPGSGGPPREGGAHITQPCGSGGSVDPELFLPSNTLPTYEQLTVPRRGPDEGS
Active calls of the source: *; i = inactive; x = no result shown; + = active, no number.

SMILES	hERG rescue	KCNK3 block	Kir21 inh	KCNK9 block	KCNQ1 pot	KCNQ1 block	KCNQ1 inh valid	CHO Tl flux	KCNQ2 inh	KCNQ1 KCNE1 spec	others
O=C(Nc1ccc(OC(F)(F)F)cc1)Oc1ccccc1N1CCCCC1	-19	i	-0.99	i	i	9*	82*	0.48	i	40%*
CC(=O)Nc1cccc(NC(=S)Nc2ccc(F)c(Cl)c2)c1	-30	i	-0.13	i	i	8*	61*	0.45	i	i
O=C(O)/C=C/c1cn(-c2ccccc2)nc1-c1cccc([N+](=O)[O-])c1	-5	i	0.84	i	i	i	x	x	x	x
COC(=O)C1=C(C)N=C2SCCC(=O)N2C1c1cc(Br)ccc1OC (stereo not given)	-10	i	-0.29	i	i	i	x	x	x	x
CCCCCC1CC(=O)C=C(C)C1C(=O)OC (stereo not given)	-2	i	-1.3	i	i	i	x	x	x	x
CCc1ccc(NC(=O)c2cnc(N3CCN(c4ccccn4)CC3)c3ccccc23)cc1	-27	i	0.55	i	i	8*	89*	0.37*	104%*	141%*
Cc1ccc(S(=O)(=O)Nc2ccccc2CNc2ccc(Br)cn2)cc1	-20	i	-2.6	-7.6*	i	7*	109*	0.37*	103%*	152%*
O=C(Cn1cc(C(F)(F)F)ccc1=O)N/N=C/c1ccc(Cl)cc1	-5	i	0.89	i	i	i	x	x	x	x
O=C(c1ccc(NC(=S)Nc2ccc(Cl)c(Cl)c2)cc1)N1CCCC1	-15	i	-0.88	i	i	9*	36*	0.5	i	i
O=C(Nc1nc(-c2cc3ccccc3oc2=O)cs1)c1ccco1	0	i	2.5	i	i	i	x	x	x	x
COc1ccc(O)c(C(=O)c2cc(C#N)c(=O)n(-c3ccc(Cl)cc3)c2)c1	-11	i	0.62	i	i	i	x	x	x	x
Cc1cccc(CSCCNC(=S)Nc2ccccc2)c1	-14	i	-1.5	i	i	7*	56*	0.53	65%*	98%*
CCOC(=O)c1c(C)[nH]c(C(=O)C(C)OC(=O)c2cccc(OCc3c(C)noc3C)c2)c1C (stereo not given)	-3	-12*	0.47	i	i	17*	127*	0.46	109%*	138%*	KCNQ1 APC inh=i
CCn1c(=O)c(C(=O)Nc2ccsc2C(=O)OC)c(O)c2ccccc21	-10	x	0.33	i	i	i	x	x	x	x
Fc1ccccc1N1CCN(c2nc3ccccc3n3nnnc23)CC1	-8	i	-0.04	i	i	7*	76*	0.44	71%*	84%*
COc1ccc(Cl)cc1NC(=S)NCCc1ccc(F)cc1	-12	i	-4.6*	i	i	6*	64*	0.49	114%*	50%*
Cc1ccc2c(c1)N(CC(=O)NCC1CCCO1)C(=O)C(C(C)C)O2 (stereo not given)	-6	i	1.7	i	i	i	x	x	x	x
c1ccc(OCCOc2ncnc3ccccc23)cc1	-11	i	-1.5	i	i	i	x	x	x	x
CCCc1nc(SCc2ccccn2)c2c(=O)n(C)c(=O)n(C)c2n1	-18	i	0.1	i	i	i	x	x	x	x
CSc1nc2nc(C)c(CCC(=O)OCC(=O)Nc3ccc(F)cc3)c(C)n2n1	x	i	x	x	x	x	x	x	x	x
O=C(Nc1ccccc1N1CCOCC1)c1ccccc1NS(=O)(=O)c1ccc(F)c(F)c1	-8	i	-1.1	i	i	7*	59*	0.45	74%*	i
O=C(CSc1nncc2ccccc12)N1CCOCC1	-12	i	0.05	i	i	i	x	x	x	x
CC(NC(=O)c1ccc(F)cc1)C1CC2CCC1C2 (stereo not given)	-6	i	-1.6	i	i	i	x	x	x	x
O=C(CCN1CCc2ccccc2C1)c1ccc2c(c1)OCCO2	-24	i	0.02	i	i	7*	44*	0.38*	70%*	83%*
CCOC(=O)c1c(-c2ccccc2)oc2ccc(OCC)cc12	-5	i	0.49	i	i	6*	70*	0.46	96%*	62%*
SMILES	hERG rescue	KCNK3 block	Kir21 inh	KCNK9 block	KCNQ1 pot	KCNQ1 block	KCNQ1 inh valid	CHO Tl flux	KCNQ2 inh	KCNQ1 KCNE1 spec	others
N#Cc1ccc(NC(=O)Nc2ccc(Cl)cc2)cc1	-22	i	0.08	i	i	6*	0	0.65	i	i
CCCCNC(=O)CCSc1ccc(C)cc1	-4	i	-0.57	i	i	i	x	x	x	x
CCOC(=O)c1ccc(NCC(O)COc2ccccc2)cc1 (stereo not given)	-9	i	0.02	i	i	i	x	x	x	x
Cc1cc(NC(=O)CSc2nc3cc(Cl)ccc3s2)no1	-2	i	-0.41	i	i	i	x	x	x	x
O=C(CCN1CCOCC1)NNC(=O)c1ccc([N+](=O)[O-])cc1[N+](=O)[O-]	x	i	x	x	x	x	x	x	x	x
CCCCCCNC(=O)C(C#N)c1nc2ccccc2nc1N1CCCC1 (stereo not given)	-8	i	-2.2	i	i	9*	+	0.2*	i	i
CC1CCCCC12NC(=O)N(CC(=O)Nc1cccc(S(=O)(=O)N3CCCCC3)c1)C2=O (stereo not given)	x	i	x	x	x	x	x	x	x	x
CCN(CC)CCCn1c2c(c(SCC(=O)Nc3ccc4c(c3)OCO4)nc1=O)CCC2	-9	i	1	i	i	i	x	x	x	x
CC1(c2ccccc2)NC(=O)N(CC(=O)N2CCN(S(=O)(=O)c3cccs3)CC2)C1=O (stereo not given)	-14	i	-0.56	i	i	i	x	x	x	x
